# Measured values published in PubChem BioAssay AID624467 (The Scripps Research Institute Molecular Screening Center, 2012).
# Hit rate of the full screen: of about 360,000 compounds, about 3,600 (1%) were called active.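 The calls were made as follows: active = activation above the mean activation of all test compounds in the run plus 3 SD (cut at about 38% in these data); inactive = the rest.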 Only a selection was taken, and actives are over-represented in it overall.
# Target: Trace amine-associated receptor 1 (Homo sapiens) (UniProt Q96RJ0)
# Assay: human TAAR1 agonists, primary screen, Fluo-8 calcium fluorescence, CHO RD-HGA16 cells (AID 624467)
# Settings: CHO RD-HGA16 TAAR1, Fluo-8 calcium fluorescence; at 3 µM; hits give high values; vehicle wells 0%, saturating PEA agonist 100%
# Method in brief: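 Test system: RD-HGA16 (CHO) cells co-expressing Gα16 and hTAAR1; dosing: one-point dosing at 3 µM (nominal); timing: 17-24 h seeding, 75 min 37 °C dye, 30 min RT; signal: kinetic Fluo-8 calcium fluorescence; read-out basis: % activation relative to PEA EC100 response; controls: DMSO and PEA EC100; replicates: n 1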
# Sequence of Trace amine-associated receptor 1 (Homo sapiens) (Q96RJ0 whole entry, looked up): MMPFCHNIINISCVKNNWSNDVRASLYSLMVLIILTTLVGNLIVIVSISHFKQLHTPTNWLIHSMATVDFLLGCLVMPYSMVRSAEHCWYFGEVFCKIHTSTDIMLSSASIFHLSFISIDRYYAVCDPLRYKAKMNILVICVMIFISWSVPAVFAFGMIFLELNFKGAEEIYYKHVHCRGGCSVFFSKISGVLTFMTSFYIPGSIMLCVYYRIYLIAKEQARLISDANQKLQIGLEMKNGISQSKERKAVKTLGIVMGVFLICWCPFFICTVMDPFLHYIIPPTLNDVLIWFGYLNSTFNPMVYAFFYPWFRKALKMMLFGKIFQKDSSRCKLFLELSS
row,Compound,activation
1,N/C(=N\c1nc2ccccc2o1)NC(=O)C(Cc1ccccc1)N1C(=O)c2ccccc2C1=O (stereo not given),-1.96% (inactive)
2,COC(=O)C1=C(C)N(Cc2cccc(C(F)(F)F)c2)C(=NCc2cccc(C(F)(F)F)c2)NC1c1ccccc1C(F)(F)F (stereo not given),-0.1% (inactive)
3,CC(C)(C)C(c1nc2ccccc2[nH]1)n1c(Cc2csc3ccccc23)nc2ccccc21 (stereo not given),0.77% (inactive)
4,Nc1ncnc2c1ncn2[C@@H]1O[C@H](C(=O)N[C@@H](CCc2ccccc2)C(=O)N2CCCN(Cc3cccs3)CC2)[C@@H](O)[C@H]1O,-0.59% (inactive)
5,O=C(Nc1n[nH]c(C(F)(F)F)n1)c1cccs1,-0.13% (inactive)
6,CCOc1ccc(NC(=O)N2CC=C(n3c(=O)[nH]c4ccccc43)CC2)cc1,15.9% (inactive)
7,CC1(C(=O)NS(=O)(=O)c2cccc(OC(F)F)c2)CCN1C(=O)COc1ccc(Cl)cc1 (stereo not given),1.84% (inactive)
8,CCn1cc(CN2CCCC(CNS(=O)(=O)Cc3ccccc3)C2)cn1 (stereo not given),0.93% (inactive)
9,CN(C)CCCNC(=S)N1CCN(c2nc(-c3ccccc3)cs2)CC1,3.41% (inactive)
10,CN(C)S(=O)(=O)N1CCC(Oc2cccc(C(=O)NCCCC3CCCC3)c2)CC1,11.3% (inactive)
11,CCOc1ccc(Cl)cc1-c1cc(C(=O)NCc2cccs2)[nH]n1,0.34% (inactive)
12,Cc1ccc(O)c(NC(=S)NC(=O)COc2ccc(Br)cc2)c1,108% (active)
13,C=CCNC(=S)N1CCc2[nH]c3ccccc3c2C1,6.5% (inactive)
14,CC1(C(=O)OCC(=O)Nc2ncc(Cl)cc2Cl)CC1(Cl)Cl (stereo not given),-0.29% (inactive)
15,CCn1nnc(NC(=O)c2cc(Cl)c(OC)c(Cl)c2)n1,5.93% (inactive)
16,NC(Cc1ccccc1)c1csc(Nc2cc(Oc3ccccc3)ncn2)n1 (stereo not given),69.5% (active)
17,S=C(NN=C1CCN(Cc2ccccc2)CC1)NC1CCCCC1,1.76% (inactive)
18,COc1cc(OC)cc(C(=O)NC(C(=O)N2CCC2)C(C)C)c1 (stereo not given),0.84% (inactive)
19,N#CC1(NC(=O)COC(=O)CCN=C2NS(=O)(=O)c3ccccc32)CCCCC1,1.14% (inactive)
20,COc1ccccc1Cc1c(-c2ccc(F)cc2)nc2ccc(C)cn12,0.01% (inactive)
21,CCN(CC)CCN(C(=O)c1ccc(N2C(=O)CCC2=O)cc1)c1nc2cc3c(cc2s1)OCO3,2.36% (inactive)
22,CCCN1C(=O)C(Cc2nc3ccccc3c(=O)n2-c2ccccc2)c2cc(C)ccc21 (stereo not given),13.8% (inactive)
23,COc1ccc(CCN(C)C(=O)C23CC4CC(CC(Cl)(C4)C2)C3)cc1OC,-1.21% (inactive)
24,COC(=O)c1cc2c(c3c4ccccc4n(S(=O)(=O)c4cccc(C)c4)c13)C(=O)N(Cc1ccccc1)C2,3.11% (inactive)
25,CC(C)c1ccc(NC(=O)Cn2ncc3ccccc32)cc1,1.09% (inactive)
26,COC(=O)C1=C(C)N(Cc2ccccc2C(F)(F)F)C(=NCc2ccc(C(F)(F)F)cc2)NC1c1ccc(F)cc1 (stereo not given),0.73% (inactive)
27,C=CC1=CCN(S(=O)(=O)C(C)(C)C)[C@@H]1CCO,3.56% (inactive)
28,CN(C(=O)CN(CCO)CC(=O)N(C)C(C)(C)Cc1ccccc1)C(C)(C)Cc1ccccc1,125% (active)

row,Compound,activation
1,O=C(C[C@@H]1C/C=C\CCC(=O)OC[C@@H]2CCCN2C1=O)NCCO,13.4% (inactive)
2,CCCCCOc1ccc(CSC2=NCCN2)cc1[N+](=O)[O-],40.3% (active)
3,CCCc1cc(C(=O)Nc2ccc(Cl)cn2)cs1,0.75% (inactive)
4,COc1cc(OC)c(-n2cc(-c3ccc(Cl)cc3)[nH]c2=O)cc1Cl,135% (active)
5,O=C1[C@@H](c2ccccc2)[C@@H](c2ccccc2)N1c1ccccc1,3.32% (inactive)
6,COc1cc(NC(=O)CN2C(=O)NC(C)(c3ccc(OC(F)F)cc3)C2=O)cc(OC)c1OC (stereo not given),5.76% (inactive)
7,CC(C)N(Cc1ccccc1)C(=O)COC(=O)c1ccccc1SCC(=O)N1CCCC1,15.6% (inactive)
8,CCCOc1ccc(F)cc1-c1cc(C(=O)NCc2ccc(F)cc2)[nH]n1,3.61% (inactive)
9,Fc1ccc(NC(=S)N2CCc3[nH]c4ccccc4c3C2)cc1,51.5% (active)
10,CCOC(=O)CNC(=O)N(C)[C@H]1C[C@H]2c3[nH]c4c(-c5ccc6c(c5)OCO6)cccc4c3CCN2C(=O)[C@H]1[C@H](C)O,11.6% (inactive)
11,Cc1nc(-c2ccc(NC(=O)c3cccs3)cc2)cs1,44.8% (active)
12,COc1ccc(C)cc1NC(=S)N1CCOCC1,0.86% (inactive)
13,NC(c1csc(NC(=O)Nc2cccc(C(F)(F)F)c2)n1)C1CCCCC1 (stereo not given),39% (active)
14,Cc1ccc(C2(C)NC(=O)N(CC(=O)Nc3ccccc3C(=O)N3CCCCC3)C2=O)cc1 (stereo not given),9.97% (inactive)
15,CCC1CCCCN1C(=S)NC(=O)c1ccco1 (stereo not given),4.61% (inactive)
16,CN(C)CCCN(C(=O)c1ccc(S(=O)(=O)N2CCCc3ccccc32)cc1)c1nc2ccc(F)cc2s1,58.5% (active)
17,CCN(CC)P(=O)(Nc1ccc(SC(F)F)cc1)c1ccc(N(C)C)cc1NC(=O)c1ccco1 (stereo not given),1.83% (inactive)
18,O=C(Nc1ccc(F)cc1)Nc1nnc([C@H]2C[C@H](O)[C@@H](CO)O2)s1,45% (active)
19,Cc1ccc(NC(=O)CC2C(=O)N(Cc3ccccc3)C(=S)N2NC(=O)c2cccc(F)c2)c(C)c1 (stereo not given),9.32% (inactive)
20,CCC(=O)Nc1nnc(S(=O)(=O)N2CCCc3ccccc32)s1,0.28% (inactive)
21,O=C(CC(O)(C(F)(F)F)C(F)(F)F)Nc1ccc(Cl)c(Cl)c1,12.3% (inactive)
22,Cc1ccc(NC(=O)N2c3ccccc3SC2c2ccco2)c(C)c1 (stereo not given),1.34% (inactive)
23,CCC(C(=O)Nc1ccc(C(C)C)cc1)c1ccccc1 (stereo not given),95.2% (active)
24,CCc1ccc(C2=CC(=O)CC(C)(C)C2=O)cc1,-1.42% (inactive)
25,Nc1ncnc2c1ncn2C1OC(CO)CC1O (stereo not given),1.93% (inactive)
26,Cc1ccc2cc(C)c(N3CCN(c4ccc(F)cc4)CC3)nc2c1,1.28% (inactive)
27,CCCCOc1ccc(CON(C(C)=O)C(C)=O)cc1Cl,-2.24% (inactive)
